In ChEMBL document CHEMBL1148787, “Novel substituted (pyridin-3-yl)phenyloxazolidinones: antibacterial agents with reduced activity against monoamine oxidase A and increased solubility” (J Med Chem, 2007):
Converted amounts (≈) assume the structure as drawn.

Legend:
[1] = Oral bioavailability in Wistar rat at 10 mg/kg, po; type: ADME, organism-based; settings: in vivo
Method in brief: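 Wistar Han rats, groups of three; 10 mg/kg given by oral gavage, compared against iv dosing. Serial whole-blood sampling, plasma drug by LC-MS/MS, noncompartmental pharmacokinetic analysis.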

[2] = AUC in Wistar rat at 10 mg/kg, iv; type: ADME, organism-based; parameters: dose 10 mg/kg, route intravenous; settings: plasma
Method in brief: (§1)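 Groups of three Wistar Han rats; bolus injection via cannulated jugular vein at 2 or 10 mg/kg. Serial 200 µL whole-blood samples at time intervals; plasma levels by LC-MS/MS; parameters by noncompartmental analysis.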

Streptococcus pneumoniae [3] = experiment: Antibacterial activity against penicillin-susceptible Streptococcus pneumoniae AP671401; type: functional
Method in brief: (§2)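 CLSI broth microdilution, 64 to 0.06 µg/mL, 2% DMSO final. Media: S. aureus, Mueller Hinton broth; H. influenzae, MHB plus 0.5% yeast extract, 15 µg/mL hematin, 1.5 µg/mL NAD; S. pneumoniae, MHB plus 0.65% lysed horse blood. 35 °C, aerobic (S. aureus) or 5% CO2.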

[4] = Clearance in Wistar rat at 10 mg/kg, iv; type: ADME, organism-based; parameters: dose 10 mg/kg, route intravenous; settings: in vivo; method in brief: as §1
Haemophilus influenzae = experiment: Antibacterial activity against Haemophilus influenzae ATCC 51907; type: functional; method in brief: as §2
Staphylococcus aureus = experiment: Antibacterial activity against methicillin-susceptible Staphylococcus aureus AP601055; type: functional; method in brief: as §2
[5] = Half life in Wistar rat at 10 mg/kg, iv; type: ADME, organism-based; parameters: dose 10 mg/kg, route intravenous; settings: in vivo; method in brief: as §1
[6] = target: T1, Amine oxidase [flavin-containing] A (Homo sapiens, UniProt P21397); experiment: Inhibition of human liver MAOA expressed in yeast
T1 sequence (P21397 whole entry): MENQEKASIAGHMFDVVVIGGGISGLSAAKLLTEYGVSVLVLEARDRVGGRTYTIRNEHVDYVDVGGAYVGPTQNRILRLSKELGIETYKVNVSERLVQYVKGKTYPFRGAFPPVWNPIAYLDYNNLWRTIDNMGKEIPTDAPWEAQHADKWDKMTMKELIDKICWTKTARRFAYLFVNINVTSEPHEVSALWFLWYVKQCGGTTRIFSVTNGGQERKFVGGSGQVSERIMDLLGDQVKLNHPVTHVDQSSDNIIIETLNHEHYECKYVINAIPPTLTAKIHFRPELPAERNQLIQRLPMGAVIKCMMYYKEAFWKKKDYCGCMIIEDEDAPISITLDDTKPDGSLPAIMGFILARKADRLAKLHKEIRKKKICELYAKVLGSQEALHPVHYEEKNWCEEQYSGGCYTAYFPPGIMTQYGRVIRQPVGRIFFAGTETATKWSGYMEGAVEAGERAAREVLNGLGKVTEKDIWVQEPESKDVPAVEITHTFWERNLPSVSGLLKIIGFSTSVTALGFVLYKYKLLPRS

[7] = Solubility by nephelometric analysis; type: physicochemical
Method in brief: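 Nephelometry after diluting compounds into the MAO-A assay mixture (100 mM potassium phosphate, pH 7.4).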

Streptococcus pneumoniae [8] = experiment: Antibacterial activity against linezolid-resistant Streptococcus pneumoniae; type: functional
Method in brief: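 Broth microdilution per CLSI guidelines. Compounds were dissolved in 100% DMSO and diluted to 2% DMSO (v/v), 64 to 0.06 µg/mL, in 2.2% (w/v) Mueller Hinton broth with 0.65% (v/v) lysed horse blood. Plates were incubated at 35 °C in 5% CO2 and read at 620 nm.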

[9] = Volume of distribution in Wistar rat at 10 mg/kg, iv; type: ADME, organism-based; parameters: dose 10 mg/kg, route intravenous; settings: in vivo, read-out: Vdss; method in brief: as §1
Homo sapiens = species: Homo sapiens; experiment: Protein binding in human plasma; settings: read-out: PPB (converted)
[10] = Clearance in Wistar rat at 2 mg/kg, iv; type: ADME, organism-based; parameters: dose 2 mg/kg, route intravenous; settings: in vivo; method in brief: as §1
[11] = Volume of distribution in Wistar rat at 2 mg/kg, iv; type: ADME, organism-based; parameters: dose 2 mg/kg, route intravenous; settings: in vivo, read-out: Vdss; method in brief: as §1
Rattus norvegicus = experiment: AUC in Wistar rat at 2 mg/kg, iv; type: ADME, organism-based, Plasma; parameters: dose 2 mg/kg, route intravenous; settings: in vivo; method in brief: as §1
[12] = Half life in Wistar rat at 2 mg/kg, iv; type: ADME, organism-based; parameters: dose 2 mg/kg, route intravenous; settings: in vivo; method in brief: as §1
Cytochrome P450 3A4 = Cytochrome P450 3A4 (Homo sapiens, UniProt P08684); experiment: Inhibition of human recombinant CYP3A4; type: ADME
Chain of Cytochrome P450 3A4 (P08684 whole entry): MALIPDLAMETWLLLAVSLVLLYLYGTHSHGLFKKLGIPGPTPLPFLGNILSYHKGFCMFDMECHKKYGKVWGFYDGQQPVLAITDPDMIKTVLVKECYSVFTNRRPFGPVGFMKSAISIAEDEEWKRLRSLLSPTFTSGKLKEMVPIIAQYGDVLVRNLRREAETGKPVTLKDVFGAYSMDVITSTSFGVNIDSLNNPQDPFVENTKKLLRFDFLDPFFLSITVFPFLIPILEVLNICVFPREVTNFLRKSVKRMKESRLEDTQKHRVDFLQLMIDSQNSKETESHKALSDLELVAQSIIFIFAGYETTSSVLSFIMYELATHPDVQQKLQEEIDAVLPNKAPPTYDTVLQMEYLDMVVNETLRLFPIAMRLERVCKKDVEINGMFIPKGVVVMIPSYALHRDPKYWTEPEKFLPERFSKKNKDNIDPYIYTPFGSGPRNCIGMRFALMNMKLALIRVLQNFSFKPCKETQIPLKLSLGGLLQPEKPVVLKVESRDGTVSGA

Cytochrome P450 1A2 = target: T2, Cytochrome P450 1A2 (Homo sapiens, UniProt P05177); experiment: Inhibition of human recombinant CYP1A2; type: ADME
T2 sequence (P05177 whole entry): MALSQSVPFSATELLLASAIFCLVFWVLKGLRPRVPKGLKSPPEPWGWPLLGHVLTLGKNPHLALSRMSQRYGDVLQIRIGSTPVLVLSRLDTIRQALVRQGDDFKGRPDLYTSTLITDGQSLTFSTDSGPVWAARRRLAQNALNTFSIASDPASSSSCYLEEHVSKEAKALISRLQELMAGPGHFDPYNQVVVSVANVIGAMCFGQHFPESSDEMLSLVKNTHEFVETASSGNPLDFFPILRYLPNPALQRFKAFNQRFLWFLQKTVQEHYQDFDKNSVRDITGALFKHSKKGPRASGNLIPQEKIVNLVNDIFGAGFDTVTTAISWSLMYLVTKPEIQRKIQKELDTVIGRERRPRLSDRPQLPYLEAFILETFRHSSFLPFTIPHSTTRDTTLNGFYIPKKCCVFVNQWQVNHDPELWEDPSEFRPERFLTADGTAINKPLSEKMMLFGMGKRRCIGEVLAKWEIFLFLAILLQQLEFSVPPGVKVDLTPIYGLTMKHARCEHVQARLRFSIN
Method in brief: (§3)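 Recombinant human P450s, compound at 0.2-20 µM; fluorogenic substrates: 3-cyano-7-ethoxycoumarin (1A2), 7-methoxy-4-trifluoromethylcoumarin (2C9, 2C19), 7-methoxy-4-(aminomethyl)coumarin (2D6). Fluorescence detection; IC50 determined.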

Streptococcus pneumoniae [13] = experiment: Antibacterial activity against Streptococcus pneumoniae 548 infected mouse lung infection model assessed as reduction in bacterial count at 40 mg/kg/day, po relative to control; type: functional
Method in brief: (§4)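 Groups of 10 CD-1 mice infected intratracheally, 1 × 10^5 cfu/lung. Oral gavage of compound or vehicle started 18 h post-infection. Lungs removed 24 h after treatment start, homogenized, serially diluted onto Tryptic Soy agar with 5% sheep blood; log CFU reduction versus vehicle group.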

Cytochrome P450 2C9 = Cytochrome P450 2C9 (Homo sapiens, UniProt P11712); experiment: Inhibition of human recombinant CYP2C9; type: ADME; method in brief: as §3
Chain of Cytochrome P450 2C9 (P11712 whole entry): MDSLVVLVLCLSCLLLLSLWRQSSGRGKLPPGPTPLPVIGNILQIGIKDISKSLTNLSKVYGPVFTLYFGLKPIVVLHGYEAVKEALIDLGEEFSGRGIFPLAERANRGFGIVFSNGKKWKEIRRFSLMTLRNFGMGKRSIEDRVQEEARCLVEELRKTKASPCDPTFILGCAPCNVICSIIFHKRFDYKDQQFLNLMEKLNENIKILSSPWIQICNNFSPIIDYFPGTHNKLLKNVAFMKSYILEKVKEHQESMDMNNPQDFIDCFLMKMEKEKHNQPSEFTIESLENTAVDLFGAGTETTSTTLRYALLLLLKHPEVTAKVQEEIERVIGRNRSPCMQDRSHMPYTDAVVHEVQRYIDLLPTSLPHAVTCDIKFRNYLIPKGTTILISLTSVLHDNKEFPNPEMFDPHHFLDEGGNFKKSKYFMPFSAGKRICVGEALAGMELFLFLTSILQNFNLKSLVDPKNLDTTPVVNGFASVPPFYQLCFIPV

Streptococcus pneumoniae [14] = experiment: Antibacterial activity against Streptococcus pneumoniae 548 infected mouse lung infection model assessed as reduction in bacterial count at 80 mg/kg/day, po relative to control; type: functional; method in brief: as §4
Cytochrome P450 2D6 = Cytochrome P450 2D6 (Homo sapiens, UniProt P10635); experiment: Inhibition of human recombinant CYP2D6; type: ADME; method in brief: as §3
Chain of Cytochrome P450 2D6 (P10635 whole entry): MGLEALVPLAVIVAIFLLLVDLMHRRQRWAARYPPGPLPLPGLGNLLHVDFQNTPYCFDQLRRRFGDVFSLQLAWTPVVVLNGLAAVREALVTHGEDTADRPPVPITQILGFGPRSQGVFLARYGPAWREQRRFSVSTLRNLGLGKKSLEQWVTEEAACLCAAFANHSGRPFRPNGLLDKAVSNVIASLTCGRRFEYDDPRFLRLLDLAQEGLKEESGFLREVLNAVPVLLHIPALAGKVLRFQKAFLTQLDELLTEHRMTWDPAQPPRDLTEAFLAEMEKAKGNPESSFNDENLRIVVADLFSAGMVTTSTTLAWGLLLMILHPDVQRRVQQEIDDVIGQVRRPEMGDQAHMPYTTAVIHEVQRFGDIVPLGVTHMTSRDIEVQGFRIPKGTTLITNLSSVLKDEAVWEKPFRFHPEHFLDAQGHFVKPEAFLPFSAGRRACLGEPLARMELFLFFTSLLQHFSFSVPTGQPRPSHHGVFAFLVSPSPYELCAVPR

Cytochrome P450 2C19 = Cytochrome P450 2C19 (Homo sapiens, UniProt P33261); experiment: Inhibition of human recombinant CYP2C19; type: ADME; method in brief: as §3
Chain of Cytochrome P450 2C19 (P33261 whole entry): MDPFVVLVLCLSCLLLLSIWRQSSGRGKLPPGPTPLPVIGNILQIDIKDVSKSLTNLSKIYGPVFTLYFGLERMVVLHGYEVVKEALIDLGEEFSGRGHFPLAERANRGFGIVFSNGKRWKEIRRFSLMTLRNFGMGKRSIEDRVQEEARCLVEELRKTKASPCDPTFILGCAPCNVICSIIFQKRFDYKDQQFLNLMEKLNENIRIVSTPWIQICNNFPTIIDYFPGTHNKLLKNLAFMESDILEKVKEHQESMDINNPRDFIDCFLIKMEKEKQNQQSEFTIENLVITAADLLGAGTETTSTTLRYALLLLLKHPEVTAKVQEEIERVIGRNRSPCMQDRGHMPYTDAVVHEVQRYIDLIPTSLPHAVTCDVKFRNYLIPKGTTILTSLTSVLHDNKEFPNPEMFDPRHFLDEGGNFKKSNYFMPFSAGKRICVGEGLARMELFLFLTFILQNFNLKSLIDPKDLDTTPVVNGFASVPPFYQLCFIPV

Mus musculus [15] = experiment: AUC in Streptococcus pneumoniae 548 infected mouse lung infection model at 80 mg/kg/day, po; type: ADME, organism-based; parameters: route oral; settings: in vivo
Method in brief: (§5)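 CD-1 mice; oral gavage at 40 or 80 mg/kg. Groups of three sacrificed at timed intervals, whole blood taken by cardiac puncture; plasma treated with methanol containing internal standard and quantified by LC-MS/MS against standard curve.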

Mus musculus [16] = experiment: AUC in Streptococcus pneumoniae 548 infected mouse lung infection model at 40 mg/kg/day, po; type: ADME, organism-based; parameters: route oral; settings: in vivo; method in brief: as §5

Compound | bioavailability [1] | AUC [2] | MIC (Streptococcus pneumoniae [3]) | clearance [4] | MIC (Haemophilus influenzae) | MIC (Staphylococcus aureus) | half-life [5] | Ki [6] | solubility kinetic [7] | MIC (Streptococcus pneumoniae [8]) | Vd [9] | fraction unbound (Homo sapiens) | clearance [10] | Vd [11] | AUC (Rattus norvegicus) | half-life [12] | other results
C[C@H](O)c1ccc(-c2ccc(N3C[C@H](Cn4ccnn4)OC3=O)cc2F)cn1 | 100% | 6.7 µg·h/mL | < 0.06 mg/L | 1.5 L/h/kg | 2 mg/L (≈ 5.22 µM) | 0.5 mg/L (≈ 1.3 µM) | 1 h | 5.9 µM | > 400 µM | 1 mg/L (≈ 2.61 µM) | 1.3 L/kg |  |  |  |  |  | 
O=C1O[C@@H](Cn2ccnn2)CN1c1ccc(-c2ccc(C(O)CO)nc2)c(F)c1 (some centres undefined) |  | 3.9 µg·h/mL | < 0.06 mg/L | 2.58 L/h/kg | 1 mg/L (≈ 2.5 µM) | 0.25 mg/L (≈ 0.626 µM) | 0.45 h |  | > 400 µM | 1 mg/L (≈ 2.5 µM) | 1 L/kg | 0.54 |  |  |  |  | 
Cc1cn(CC(=O)c2ccc(-c3ccc(N4C[C@H](Cn5ccnn5)OC4=O)cc3F)cn2)c(C)n1 | 14% |  | < 0.06 mg/L |  | 2 mg/L (≈ 4.21 µM) | 0.25 mg/L (≈ 0.526 µM) |  | > 11 µM | 25 µM (≈ 11.9 µg/mL) | 0.25 mg/L (≈ 0.526 µM) |  | 0.12 | 0.78 L/h/kg | 0.9 L/kg | 2.6 ug/hr.ml | 1 h | 
CCc1nccn1CC(=O)c1ccc(-c2ccc(N3C[C@H](Cn4ccnn4)OC3=O)cc2F)cn1 |  |  | < 0.06 mg/L |  | 4 mg/L (≈ 8.41 µM) | 0.5 mg/L (≈ 1.05 µM) |  | > 44 µM | 100 µM (≈ 47.5 µg/mL) | 0.5 mg/L (≈ 1.05 µM) |  |  | 1.38 L/h/kg | 0.9 L/kg | 1.6 ug/hr.ml | 0.6 h | 
Cc1cnc(C)n1CC(=O)c1ccc(-c2ccc(N3C[C@H](Cn4ccnn4)OC3=O)cc2F)cn1 | 73% |  | < 0.06 mg/L |  | 4 mg/L (≈ 8.41 µM) | 0.25 mg/L (≈ 0.526 µM) |  | 19 µM | 50 µM (≈ 23.8 µg/mL) | 0.5 mg/L (≈ 1.05 µM) |  | 0.1 | 0.6 L/h/kg | 1.4 L/kg | 3.3 ug/hr.ml | 1.8 h | IC50 (Cytochrome P450 3A4): 10.7 µM; IC50 (Cytochrome P450 1A2): > 20 µM; Log10 cfu (Streptococcus pneumoniae [13]): 1.94; IC50 (Cytochrome P450 2C9): > 20 µM; Log10 cfu (Streptococcus pneumoniae [14]): 2.57; IC50 (Cytochrome P450 2D6): > 20 µM; IC50 (Cytochrome P450 2C19): > 20 µM; AUC (Mus musculus [15]): 31 µg·h/mL; AUC (Mus musculus [16]): 17.4 µg·h/mL
O=C(CC1CCNCC1)c1ccc(-c2ccc(N3C[C@H](Cn4ccnn4)OC3=O)cc2F)cn1 |  | 0.8 µg·h/mL | 0.13 mg/L (≈ 0.28 µM) | 11.8 L/h/kg | 8 mg/L (≈ 17.2 µM) | 1 mg/L (≈ 2.15 µM) | 2.4 h | 28 µM | > 400 µM | 0.5 mg/L (≈ 1.08 µM) | 15 L/kg |  |  |  |  |  | 
Cc1nccn1CC(=O)c1ccc(-c2ccc(N3C[C@H](Cn4ccnn4)OC3=O)cc2F)cn1 | 100% | 1.2 µg·h/mL | 0.13 mg/L (≈ 0.282 µM) | 3.72 L/h/kg | 2 mg/L (≈ 4.33 µM) | 0.5 mg/L (≈ 1.08 µM) | 0.4 h | > 89 µM | 200 µM (≈ 92.3 µg/mL) | 0.5 mg/L (≈ 1.08 µM) | 0.3 L/kg | 0.25 |  |  |  |  | IC50 (Cytochrome P450 3A4): > 20 µM; IC50 (Cytochrome P450 1A2): > 20 µM; IC50 (Cytochrome P450 2C9): > 20 µM; IC50 (Cytochrome P450 2D6): > 20 µM; IC50 (Cytochrome P450 2C19): > 20 µM
O=C(c1ccc(-c2ccc(N3C[C@H](Cn4ccnn4)OC3=O)cc2F)cn1)C1CCNCC1 |  | 4 µg·h/mL | 0.13 mg/L (≈ 0.289 µM) | 2.28 L/h/kg | 4 mg/L (≈ 8.88 µM) | 0.5 mg/L (≈ 1.11 µM) | 2.4 h | > 44 µM | 100 µM (≈ 45 µg/mL) | 0.5 mg/L (≈ 1.11 µM) | 3.8 L/kg |  |  |  |  |  | 
CC(=O)NC[C@H]1CN(c2ccc(N3CCOCC3)c(F)c2)C(=O)O1 [LINEZOLID] |  |  |  |  |  |  |  |  |  |  |  |  |  |  |  |  | Log10 cfu (Streptococcus pneumoniae [14]): 3.89; AUC (Mus musculus [15]): 105 µg·h/mL; AUC (Mus musculus [16]): 45.7 µg·h/mL
